According to article PMC2647014 (Journal of the American Chemical Society, 2008):
Values belong to the compound of their own block, whether it stands above or below them.

Key:
[1] = cited from earlier work
[2] = Photophysical properties of the fluorescent KR peptides; assay type: physicochemical; details: visible spectrum
[3] = Stability to hydrolysis of the imide ring in PBS buffer; assay type: physicochemical
Procedure, shortened: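 Fluorophore-bearing model peptides are incubated in PBS at pH 6, 7 and 8 and 28 °C, with fluorescence monitored in a 96-well plate over 24 hrs. For the 4-DMAP peptide, percent conversion is the percent loss of fluorescence from time zero.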

[4] = Stability toward 4-methylpiperidine / piperidine; assay type: physicochemical; details: during preparation of fluorescent peptides by SPPS
Procedure, shortened: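 Resin-bound model peptides are treated with 4-methylpiperidine under conditions simulating a standard Fmoc-deprotection cycle. Treated and untreated samples are cleaved from the resin under acidic conditions. Crude mixtures are analysed by HPLC and ESI mass spectrometry for hydrolysis byproducts.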

SMILES: CN(C)c1ccc2cc(C(=O)CBr)ccc2c1 [BADAN, 6-bromoacetyl-2-dimethylaminonaphthalene]
- fluorescence quantum yield in water (Φwater) [1]: 0.18

- wavelength of excitation of the fluorophore / amino acid [2]: 400-450 nm
SMILES: CN(C)c1ccc2c3c(cccc13)C(=O)N(C[C@H](N)C(=O)O)C2=O [4-DMNA, 4-N,N-dimethylamino-1,8-naphthalimidoalanine]
- relative stability of fluorescent side-chain (in words) ([3]; compared with 4-DAPA and 6-DMNA): significantly more stable than those of 4-DAPA and 6-DMNA

- fluorescence emission after 24 hrs (in words) ([3]; PBS buffer, 28 °C, 24 hrs, Figure 2b, harshest conditions anticipated): no significant change in fluorescence
SMILES: CN(C)c1ccc2c3c(cccc13)C(=O)NC2=O [4-DMN, 4-N,N-dimethylamino-1,8-naphthalimide]

- emission maximum of fluorescent species from hydrolysis ([3]; hydrolysis product, high pH): 470-480 nm
SMILES: CN(C)c1ccc2cc3c(cc2c1)C(=O)NC3=O [6-DMN, 6-N,N-dimethylamino-2,3-naphthalimide, reference compound]

- hydrolysis product fluorescence (in words) ([3]; hydrolysis of the imide ring, high pH): non-fluorescent byproduct
SMILES: CN(C)c1ccc2c(c1)C(=O)NC2=O [4-DMAP, 4-N,N-dimethylaminophthalimide, reference compound]

- susceptibility to piperidine (in words) [4]: shows no susceptibility to piperidine
SMILES: CN(C)c1ccc2c3c(cccc13)C(=O)N(C[C@H](NC(=O)OCC1c3ccccc3-c3ccccc31)C(=O)O)C2=O [compound 4, N-α-Fmoc-(4-N,N-Dimethylamino-1,8-naphthalimido)-alanine]
